An excerpt weighted towards active compounds, which were near 2.6% of everything screened.
Arbovirus inh: blocks arbovirus infection; 200,000 tested, 0.37% active; AID 1251; arbovirus infection cell-based antiviral screen; inhibition, % at 10 µM; in the data active = inhibition above about 30%
WT yeast gro inh: growth inhibition of WT yeast, mitochondrial fusion screen | mitochondrial fusion phenotypic screen, WT strain | AID 1362 | inhibition, % at 10 µM | 190,000 tested, 2.1% active; in the data active = inhibition above about 58%; tested in S. cerevisiae
TNAP inh hiacc: TNAP (human) inhibition, high acceptor. inhibition, % at 20 µM. purified TNAP, CDP-star luminescence, 1 M DEA. 200,000 tested, 0.03% active. P05186;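 active = over 50% inhibition of tissue-nonspecific alkaline phosphatase at 20 µM in the single-dose screen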;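 also: plate controls were DMSO wells for no effect and EDTA-quenched wells as full inhibition for full effect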
Target sequence (P05186 whole entry, looked up): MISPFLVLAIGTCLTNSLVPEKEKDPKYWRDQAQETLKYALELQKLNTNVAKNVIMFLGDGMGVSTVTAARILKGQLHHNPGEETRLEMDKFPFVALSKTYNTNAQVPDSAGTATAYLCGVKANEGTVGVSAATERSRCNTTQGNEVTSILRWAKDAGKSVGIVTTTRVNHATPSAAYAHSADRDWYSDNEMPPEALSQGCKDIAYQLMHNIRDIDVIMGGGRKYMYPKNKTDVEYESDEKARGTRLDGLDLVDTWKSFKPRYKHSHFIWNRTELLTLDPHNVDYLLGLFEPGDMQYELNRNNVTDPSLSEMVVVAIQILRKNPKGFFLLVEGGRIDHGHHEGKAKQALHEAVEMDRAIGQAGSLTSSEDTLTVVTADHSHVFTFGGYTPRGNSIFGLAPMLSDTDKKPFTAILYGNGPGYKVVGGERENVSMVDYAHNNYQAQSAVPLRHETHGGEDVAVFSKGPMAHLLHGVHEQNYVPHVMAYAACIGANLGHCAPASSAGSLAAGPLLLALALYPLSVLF
TNAP inh no acc: inhibitors of human TNAP without phosphate acceptor; 200,000 tested, 0.26% active; purified TNAP, CDP-star luminescence, 30 min; inhibition, % at 20 µM; P05186; AID 1012;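 active = tissue-nonspecific alkaline phosphatase inhibition above about 50% at 20 µM in the single-dose screen, limit read from the data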;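 also: 0% = DMSO negative control and 100% = EDTA positive control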
TNAP act hi DEA: increases human TNAP activity under high phosphate acceptor concentration | 200,000 tested, under 10 active | purified TNAP, CDP-star luminescence, 1 M DEA, 30 min; stronger effect = higher value; 0 = EDTA background, 1 = DMSO-only activity | AID 1136 | activation factor at 20 µM | P05186;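 active = activation factor at least 2 at 20 µM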
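Assay system: human TNAP; Input: enzyme diluted 1/800 final; Reagent: CDP-star luminogenic substrate at 100 µM final; Timing: 30 min, room temperature; Signal: luminescence; Evaluation: TNAP activation factor scaled between EDTA and DMSO control wells.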
* = called active by the depositor; i = inactive; . = no result given.

SMILES	Arbovirus inh	WT yeast gro inh	TNAP inh hiacc	TNAP inh no acc	TNAP act hi DEA
O=C(Nc1ccccc1Cc1ccccc1)c1ccccc1NS(=O)(=O)c1ccc(Cl)s1	-40	76*	-4	-12	1
C/C(=N/NC(=O)c1ccco1)c1ccc(NC(=O)c2ccc(F)cc2)cc1	3	-9	-4	-7	1
CC(C)(O[C@@H]1O[C@H](CO)[C@@H](O)[C@H](O)[C@H]1O)[C@H]1Cc2cc3ccc(=O)oc3cc2O1	30*	8	-1	-1	1
COc1ccc(N2CCN(C(=O)CC34CC5CC(CC(C5)C3)C4)CC2)c([N+](=O)[O-])c1	-5	66*	7	-10	0.9
COc1cc(C(=O)N/N=C/c2ccc(OC)c(CN3CCN(c4ccc(F)cc4)CC3)c2)ccc1O	4	4	-7	-12	1.1
COc1ccc(-c2nc(N)ncc2-c2csc(C)n2)c(O)c1	2	-6	-5	-11	1
COc1ccc(OC)c(C2CC(=O)Nc3n[nH]c(-c4ccccc4)c32)c1 (stereo not given)	-7	-2	-3	34	1
Cc1ccc(C)c(NC(=S)NCCSc2ccc(Cl)cc2)c1	-40	78*	-13	-77	1.1
CCN(c1ccc(N=Cc2c(O)n(Cc3ccc(OC)cc3)c(=O)c3ccccc23)cc1)C(C)C	11	9	15	-4	0.9
O=C(c1n[nH]c2c1CCCC2)n1ccnc1	1	3	-2	70*	1
CC1=CCC[C@@H]2[C@@](C)(CC/C(C)=C/C(=O)O)[C@H](C)CC[C@@]12C	-3	73*	-3	-14	1
COc1ccc(N2CCN(CC(=O)Nc3cccc(S(=O)(=O)N4CCOCC4)c3)CC2)cc1	-4	-8	5	0	1
O=C(CSc1n[nH]c(-c2ccccc2)n1)NC(=O)NCc1ccco1	2	-8	-7	63*	1.1
COc1ccc(OC)c(CN2CCCC(CO)C2)c1 (stereo not given)	2	-3	-2	-19	1
Cc1cccc(CSCCNC(=O)COc2ccc(Cl)cc2)c1	-4	-13	1	-14	1
Cc1nc2ccccc2n1/N=C/c1ccc([N+](=O)[O-])s1	-32	80*	3	-2	1
COc1ccc(-c2[nH]ncc2CNC(C)CCn2cccn2)c(F)c1 (stereo not given)	8	1	-4	72*	1
CC(NC(=O)/C(=C\c1ccco1)NC(=O)c1ccccc1Br)C(=O)O (stereo not given)	-1	14	-4	4	1
COc1cccc(CNC(=S)Nc2cc(OC)ccc2OC)c1	-4	8	-3	-12	1
Cc1cc(N2CCN(c3ccccc3)CC2)nc(-n2nc(C)cc2C)n1	2	72*	-7	-8	1.1
CCC1(c2ccc(Cl)cc2)NC(=S)N(c2ccccc2)N1 (stereo not given)	-29	31	1	0	1
O=c1c2cn[nH]c2nc(SCc2cc(=O)n3cc(Br)ccc3n2)n1-c1ccc(Br)cc1	10	3	0	-6	1
CC(C)c1ccc(-c2csc(NC(=O)c3cccs3)c2C(=O)O)cc1	41*	5	-4	-18	1
CN1CCN(c2cc(N3CCc4ccccc4C3)c(F)cc2[N+](=O)[O-])CC1	-44	87*	10	2	0.9
CCCc1cc(C(=O)Cc2ccc(F)cc2)c(O)cc1O	-45	82*	2	0	1
SMILES	Arbovirus inh	WT yeast gro inh	TNAP inh hiacc	TNAP inh no acc	TNAP act hi DEA
COc1ccc2cc(CCNC(=O)c3c(-c4ccccc4Cl)noc3C)c(=O)[nH]c2c1	3	6	-3	-6	1
COc1cc([N+](=O)[O-])ccc1NC(=S)Nc1cc(C(=O)OC(C)C)cc(C(=O)OC(C)C)c1	-6	8	5	-6	0.9
O=C(Nc1nnc(-c2cccs2)s1)C1CC1	0	-7	-6	-11	1.1
O=C(Nc1nnc(C2CC2)s1)c1cc(-c2ccccc2)nn1-c1ccccc1	-1	70*	-6	8	1.1
COc1ccc(NC(=O)C(=O)N/N=C/c2cc(C)n(-c3cccc(Cl)c3Cl)c2C)c(OC)c1	32*	10	-6	-10	1.1
Cc1ccc(OCCNC(=O)Cc2ccc(F)cc2)cc1	-3	-8	-4	-7	1
Cn1ncc(N=Cc2ccccc2)c1C(=O)Nc1cccc(Cl)c1	-13	10	-1	1	1
CC(=O)Nc1ccc2c(c1)ncn2-c1ccc(C)cc1	1	-3	-4	-10	1
Clc1ccc(N=c2ssnc2Cl)nc1	-29	69*	-2	-2	1
O=C(Nc1ccccc1)Nc1ncc([N+](=O)[O-])s1	4	70*	21	17	0.8
COc1ccc(C(=O)N(c2ccc(OC)cc2)S(=O)(=O)c2cccs2)cc1	9	74*	0	-10	1
CC1(C)CC(Cc2nc(=S)[nH][nH]2)C(=O)O1 (stereo not given)	1	3	-2	-18	1
Cc1ccc(NC(=O)COC(=O)CC2CCCC2)cc1Cl	5	12	-2	-6	1
O=C(Nc1nc(-c2cccnc2)cs1)c1ccccc1[N+](=O)[O-]	-3	-6	5	1	1
COc1ccccc1NC(=S)NNC(=O)c1c(Cl)c(C)nn1C	5	65*	1	-14	1
CCc1ccccc1N(C(=O)c1cccs1)C1C=CS(=O)(=O)C1 (stereo not given)	2	4	-1	-6	1
CN(CC(=O)NCc1ccccc1)S(=O)(=O)c1cnc[nH]1	1	7	-3	-13	1
Cc1cc(-c2sccc2Br)nc(-n2cccc2)n1	6	69*	-2	-12	1
CC(C(=O)NC(=O)NC1CCCCC1)N1CCN(C(c2ccccc2)c2ccccc2)CC1 (stereo not given)	-20	73*	-6	-7	1.1
CCOC(=O)CSc1nc2c(sc(=S)n2-c2ccc(OCC)cc2)c(=O)[nH]1	42*	-2	-1	-6	1
C/C(=N\NC(=O)COc1ccc(C)cc1C(C)C)c1ccc(-n2ccnc2)cc1	-28	54	0	8	1
COc1ccc(O)c(/C=N/N=C2/C(=O)Nc3ccccc32)c1	-6	-12	7	17	0.9
Cc1ccc2c(c1)N(CC(=O)OCC(=O)NCc1ccccc1)C(=O)CO2	-1	4	-4	-8	1
CC(C)(C)n1nc2c(c1NC(=O)c1ccccc1)CS(=O)(=O)C2	7	-9	2	-4	1
COCCn1c(COc2ccc(C)cc2)nc2ccccc21	-10	6	-1	-8	1
CCOc1ccc2nc(NC(=O)CSc3nc(-c4ccccc4)c(C#N)c(=O)[nH]3)sc2c1	62*	5	-1	-6	1
CCOc1cccc(C(=O)Nc2ccc3oc(Cc4ccc(Cl)cc4)nc3c2)c1	-21	59*	-6	-6	1.1
Cc1ccc(-c2csc3ncnc(Nc4ccc(N5CCOCC5)cc4)c23)cc1	-29	64*	-2	8	1

Screening results deposited in PubChem by several laboratories.
